Test results taken from ChEMBL document CHEMBL1158416, “Synthesis of yashabushidiol and its analogues and their cytotoxic activity against cancer cell lines” (Bioorg Med Chem Lett, 2009).
Values after ≈ are worked out from the molar mass of the structure shown.

Legend:
Type in all cases: functional, cell-based
[1] = test system: THP-1; experiment: Antiproliferative activity against human THP1 cells after 48 hrs by MTT assay; conditions: THP-1, 48 h
How it was run: (§1)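 Cells in exponential growth exposed to a range of test concentrations for 48 h; growth inhibition read by MTT. IC50 taken as the concentration giving a 50% fall in cell number relative to untreated control cultures, derived by regression analysis.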

[2] = test system: U-937; experiment: Antiproliferative activity against human U937 cells after 48 hrs by MTT assay; conditions: U-937, 48 h; how it was run: as §1
[3] = test system: A-375; experiment: Antiproliferative activity against human A375 cells after 48 hrs by MTT assay; conditions: A-375, 48 h; how it was run: as §1

| SMILES | IC50 [1] [µg/mL] | IC50 [2] [µg/mL] | IC50 [3] [µg/mL] |
| --- | --- | --- | --- |
| COc1cc(CC[C@@H](O)C[C@@H](O)CCc2ccccc2)ccc1O | 72.2 (≈ 219 µM) | 32.7 (≈ 98.9 µM) | 75.2 (≈ 228 µM) |
| O[C@@H](CCc1ccccc1)C[C@@H](O)CCc1ccccc1 | 99.8 (≈ 351 µM) | 128 (≈ 451 µM) | 148 (≈ 520 µM) |
| O[C@H](CCc1ccccc1)C[C@@H](O)CCc1ccccc1 | 40.5 (≈ 142 µM) | 188 (≈ 660 µM) | 164 (≈ 578 µM) |

Continued, values first:

| IC50 [1] [µg/mL] | IC50 [2] [µg/mL] | IC50 [3] [µg/mL] | SMILES |
| --- | --- | --- | --- |
| 12.8 (≈ 42.7 µM) | 31.1 (≈ 103 µM) | 56.3 (≈ 187 µM) | Oc1ccc(CC[C@H](O)C[C@@H](O)CCc2ccccc2)cc1 |
| 42.7 (≈ 129 µM) | 27.7 (≈ 83.7 µM) | 69.1 (≈ 209 µM) | COc1cc(CC[C@H](O)C[C@@H](O)CCc2ccccc2)ccc1O |
| 12.6 (≈ 42 µM) | 33 (≈ 110 µM) | 57.8 (≈ 192 µM) | Oc1ccc(CC[C@@H](O)C[C@@H](O)CCc2ccccc2)cc1 |
